{
  "source": "ChEMBL document CHEMBL4689842",
  "about": "“EUbOPEN Chemogenomics Library wave 1” (2021)",
  "test_system": "Fibroblast",
  "test": "Multiplex assay against human fibroblast",
  "type": "toxicity, cell-based",
  "method_in_brief": "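At seeding, live cells were stained with Hoechst33342, BioTracker Green Microtubule Cytoskeleton Dye, MitoTracker Red and Annexin V Alexa Fluor 680. After compound addition they were imaged on a CQ1 microscope at 37°C and 5% CO2, and CellPathfinder machine-learning gating sorted them into Hoechst high-intensity objects or normal cells, with normal cells further split into healthy, pyknosed or fragmented nuclei and pyknosed cells into mitotic or apoptotic. Tubulin, mitochondrial-mass and membrane-permeability phenotypes are given as per cents of cells with healthy nuclei.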",
  "key": {"[1]": {"details": "12 h, 1 µM, compound concentration 1 uM, replicate 1"}, "[2]": {"details": "12 h, 1 µM, compound concentration 1 uM, replicate 2"}, "[3]": {"details": "12 h, 10 µM, compound concentration 10 uM, replicate 1"}, "[4]": {"details": "12 h, 10 µM, compound concentration 10 uM, replicate 2"}, "[5]": {"details": "24 h, 1 µM, compound concentration 1 uM, replicate 1"}, "[6]": {"details": "24 h, 1 µM, compound concentration 1 uM, replicate 2"}, "[7]": {"details": "24 h, 10 µM, compound concentration 10 uM, replicate 1"}, "[8]": {"details": "24 h, 10 µM, compound concentration 10 uM, replicate 2"}},
  "data": [
    {"smiles": "CCN(CC)CCCCNc1ncc2cc(-c3cc(OC)cc(OC)c3)c(NC(=O)NC(C)(C)C)nc2n1", "note": "[PD-173074]", "values": [
      {"measurement": "Population Apoptotic (%)", "setting": "[1]", "result": 61, "unit": "%"},
      {"measurement": "Population Fragmented Nuclei (%)", "setting": "[1]", "result": 20, "unit": "%"},
      {"measurement": "Population Hoechst High Intensity Objects (%)", "setting": "[1]", "result": 70, "unit": "%"},
      {"measurement": "Population Membrane Permeable-Phenotype (%)", "setting": "[1]", "result": 2, "unit": "%"},
      {"measurement": "Population Mitotic Cells (%)", "setting": "[1]", "result": 38, "unit": "%"},
      {"measurement": "Population Normal (%)", "setting": "[1]", "result": 29, "unit": "%"},
      {"measurement": "Population Pyknosed Nuclei (%)", "setting": "[1]", "result": 63, "unit": "%"},
      {"measurement": "Population Tubulin-Different-Phenotype (%)", "setting": "[1]", "result": 8, "unit": "%"},
      {"measurement": "Total Cell Count", "setting": "[1]", "result": 749},
      {"measurement": "Population Apoptotic (%)", "setting": "[2]", "result": 67, "unit": "%"},
      {"measurement": "Population Fragmented Nuclei (%)", "setting": "[2]", "result": 46, "unit": "%"},
      {"measurement": "Population Healthy Nuclei (%)", "setting": "[2]", "result": 15, "unit": "%"},
      {"measurement": "Population Hoechst High Intensity Objects (%)", "setting": "[2]", "result": 72, "unit": "%"},
      {"measurement": "Population Membrane Permeable-Phenotype (%)", "setting": "[2]", "result": 13, "unit": "%"},
      {"measurement": "Population Mitochondria Different-Phenotype (%)", "setting": "[2]", "result": 0, "unit": "%"},
      {"measurement": "Population Mitotic Cells (%)", "setting": "[2]", "result": 32, "unit": "%"},
      {"measurement": "Population Normal (%)", "setting": "[2]", "result": 27, "unit": "%"},
      {"measurement": "Population Pyknosed Nuclei (%)", "setting": "[2]", "result": 38, "unit": "%"},
      {"measurement": "Population Tubulin-Different-Phenotype (%)", "setting": "[2]", "result": 0, "unit": "%"},
      {"measurement": "Total Cell Count", "setting": "[2]", "result": 352},
      {"measurement": "Population Apoptotic (%)", "setting": "[3]", "result": 60, "unit": "%"},
      {"measurement": "Population Fragmented Nuclei (%)", "setting": "[3]", "result": 44, "unit": "%"},
      {"measurement": "Population Healthy Nuclei (%)", "setting": "[3]", "result": 34, "unit": "%"},
      {"measurement": "Population Hoechst High Intensity Objects (%)", "setting": "[3]", "result": 57, "unit": "%"},
      {"measurement": "Population Membrane Permeable-Phenotype (%)", "setting": "[3]", "result": 0, "unit": "%"},
      {"measurement": "Population Mitotic Cells (%)", "setting": "[3]", "result": 39, "unit": "%"},
      {"measurement": "Population Normal (%)", "setting": "[3]", "result": 42, "unit": "%"},
      {"measurement": "Population Pyknosed Nuclei (%)", "setting": "[3]", "result": 20, "unit": "%"},
      {"measurement": "Population Tubulin-Different-Phenotype (%)", "setting": "[3]", "result": 6, "unit": "%"},
      {"measurement": "Total Cell Count", "setting": "[3]", "result": 786},
      {"measurement": "Population Apoptotic (%)", "setting": "[4]", "result": 66, "unit": "%"},
      {"measurement": "Population Fragmented Nuclei (%)", "setting": "[4]", "result": 54, "unit": "%"},
      {"measurement": "Population Healthy Nuclei (%)", "setting": "[4]", "result": 32, "unit": "%"},
      {"measurement": "Population Hoechst High Intensity Objects (%)", "setting": "[4]", "result": 61, "unit": "%"},
      {"measurement": "Population Membrane Permeable-Phenotype (%)", "setting": "[4]", "result": 16, "unit": "%"},
      {"measurement": "Population Mitochondria Different-Phenotype (%)", "setting": "[4]", "result": 4, "unit": "%"},
      {"measurement": "Population Mitotic Cells (%)", "setting": "[4]", "result": 33, "unit": "%"},
      {"measurement": "Population Normal (%)", "setting": "[4]", "result": 38, "unit": "%"},
      {"measurement": "Population Pyknosed Nuclei (%)", "setting": "[4]", "result": 12, "unit": "%"},
      {"measurement": "Population Tubulin-Different-Phenotype (%)", "setting": "[4]", "result": 8, "unit": "%"},
      {"measurement": "Total Cell Count", "setting": "[4]", "result": 189},
      {"measurement": "Population Apoptotic (%)", "setting": "[5]", "result": 59, "unit": "%"},
      {"measurement": "Population Fragmented Nuclei (%)", "setting": "[5]", "result": 32, "unit": "%"},
      {"measurement": "Population Healthy Nuclei (%)", "setting": "[5]", "result": 13, "unit": "%"},
      {"measurement": "Population Hoechst High Intensity Objects (%)", "setting": "[5]", "result": 74, "unit": "%"},
      {"measurement": "Population Membrane Permeable-Phenotype (%)", "setting": "[5]", "result": 0, "unit": "%"},
      {"measurement": "Population Mitotic Cells (%)", "setting": "[5]", "result": 40, "unit": "%"},
      {"measurement": "Population Normal (%)", "setting": "[5]", "result": 25, "unit": "%"},
      {"measurement": "Population Pyknosed Nuclei (%)", "setting": "[5]", "result": 53, "unit": "%"},
      {"measurement": "Population Tubulin-Different-Phenotype (%)", "setting": "[5]", "result": 9, "unit": "%"},
      {"measurement": "Total Cell Count", "setting": "[5]", "result": 594},
      {"measurement": "Population Apoptotic (%)", "setting": "[6]", "result": 62, "unit": "%"},
      {"measurement": "Population Fragmented Nuclei (%)", "setting": "[6]", "result": 44, "unit": "%"},
      {"measurement": "Population Healthy Nuclei (%)", "setting": "[6]", "result": 12, "unit": "%"},
      {"measurement": "Population Hoechst High Intensity Objects (%)", "setting": "[6]", "result": 72, "unit": "%"},
      {"measurement": "Population Membrane Permeable-Phenotype (%)", "setting": "[6]", "result": 16, "unit": "%"},
      {"measurement": "Population Mitochondria Different-Phenotype (%)", "setting": "[6]", "result": 0, "unit": "%"},
      {"measurement": "Population Mitotic Cells (%)", "setting": "[6]", "result": 37, "unit": "%"},
      {"measurement": "Population Normal (%)", "setting": "[6]", "result": 27, "unit": "%"},
      {"measurement": "Population Pyknosed Nuclei (%)", "setting": "[6]", "result": 43, "unit": "%"},
      {"measurement": "Population Tubulin-Different-Phenotype (%)", "setting": "[6]", "result": 0, "unit": "%"},
      {"measurement": "Total Cell Count", "setting": "[6]", "result": 339},
      {"measurement": "Population Apoptotic (%)", "setting": "[7]", "result": 51, "unit": "%"},
      {"measurement": "Population Fragmented Nuclei (%)", "setting": "[7]", "result": 42, "unit": "%"},
      {"measurement": "Population Healthy Nuclei (%)", "setting": "[7]", "result": 39, "unit": "%"},
      {"measurement": "Population Membrane Permeable-Phenotype (%)", "setting": "[7]", "result": 2, "unit": "%"},
      {"measurement": "Population Mitochondria Different-Phenotype (%)", "setting": "[7]", "result": 0, "unit": "%"},
      {"measurement": "Population Mitotic Cells (%)", "setting": "[7]", "result": 48, "unit": "%"},
      {"measurement": "Population Pyknosed Nuclei (%)", "setting": "[7]", "result": 18, "unit": "%"},
      {"measurement": "Population Tubulin-Different-Phenotype (%)", "setting": "[7]", "result": 5, "unit": "%"},
      {"measurement": "Total Cell Count", "setting": "[7]", "result": 734},
      {"measurement": "Population Apoptotic (%)", "setting": "[8]", "result": 60, "unit": "%"},
      {"measurement": "Population Fragmented Nuclei (%)", "setting": "[8]", "result": 58, "unit": "%"},
      {"measurement": "Population Healthy Nuclei (%)", "setting": "[8]", "result": 28, "unit": "%"},
      {"measurement": "Population Hoechst High Intensity Objects (%)", "setting": "[8]", "result": 58, "unit": "%"},
      {"measurement": "Population Membrane Permeable-Phenotype (%)", "setting": "[8]", "result": 28, "unit": "%"},
      {"measurement": "Population Mitochondria Different-Phenotype (%)", "setting": "[8]", "result": 14, "unit": "%"},
      {"measurement": "Population Mitotic Cells (%)", "setting": "[8]", "result": 40, "unit": "%"},
      {"measurement": "Population Normal (%)", "setting": "[8]", "result": 41, "unit": "%"},
      {"measurement": "Population Pyknosed Nuclei (%)", "setting": "[8]", "result": 13, "unit": "%"},
      {"measurement": "Population Tubulin-Different-Phenotype (%)", "setting": "[8]", "result": 19, "unit": "%"},
      {"measurement": "Total Cell Count", "setting": "[8]", "result": 177}
    ]}
  ]
}
